Screening results: PubChem, The Scripps Research Institute Molecular Screening Center
TAAR1 agonist = human TAAR1 agonism; Q96RJ0; AID 624467; CHO RD-HGA16 TAAR1, Fluo-8 calcium fluorescence; vehicle wells 0%, saturating PEA agonist 100%; activation, % at 3 µM; hit rate 0.99% among 360,000;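 active = activation above the mean activation of all test compounds in the run plus 3 SD, cut at about 38% in these data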
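System: CHO RD-HGA16 cells carrying human TAAR1 plus Gα16; Incubation: 17-24 h seeding, 75 min 37 °C dye, 30 min RT; Measured by: Fluo-8 fluorescence, 5 s baseline then 140 s kinetic read; Control set: DMSO and PEA EC100; Replication: single well for each compound.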
OX1R antag-1 = blocks the human orexin 1 receptor; OX1R-expressing cells, FRET antagonist read-out; inhibition, % at 6.6 µM; hit rate 1.8% among 330,000; in the data active = inhibition mostly above about 38%, no sharp cut-off; inactive = mostly below about 40%
Target sequence (O43613 whole entry, looked up): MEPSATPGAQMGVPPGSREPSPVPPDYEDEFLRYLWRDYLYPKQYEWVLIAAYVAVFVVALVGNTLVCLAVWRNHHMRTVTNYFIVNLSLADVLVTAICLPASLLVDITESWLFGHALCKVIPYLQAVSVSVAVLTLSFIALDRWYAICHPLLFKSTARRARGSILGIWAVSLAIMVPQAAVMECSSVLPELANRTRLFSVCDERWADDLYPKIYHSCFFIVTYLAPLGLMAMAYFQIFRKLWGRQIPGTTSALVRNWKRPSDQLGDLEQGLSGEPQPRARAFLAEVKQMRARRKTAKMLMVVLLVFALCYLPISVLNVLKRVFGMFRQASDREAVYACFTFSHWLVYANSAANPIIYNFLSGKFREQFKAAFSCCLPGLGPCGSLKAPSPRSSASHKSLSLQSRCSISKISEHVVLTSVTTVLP
GPR7 antag = antagonists of human GPR7 (neuropeptides B/W receptor 1); P48145; GPR7-expressing cells, fluorescence antagonist assay; inhibition, % at 4.4 µM; hit rate 1.1% among 290,000; AID 1861; in the data active = inhibition above about 16%, passing the limit was not always enough;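 note: cells stimulated with the agonist NPW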
Target sequence (P48145 whole entry, looked up): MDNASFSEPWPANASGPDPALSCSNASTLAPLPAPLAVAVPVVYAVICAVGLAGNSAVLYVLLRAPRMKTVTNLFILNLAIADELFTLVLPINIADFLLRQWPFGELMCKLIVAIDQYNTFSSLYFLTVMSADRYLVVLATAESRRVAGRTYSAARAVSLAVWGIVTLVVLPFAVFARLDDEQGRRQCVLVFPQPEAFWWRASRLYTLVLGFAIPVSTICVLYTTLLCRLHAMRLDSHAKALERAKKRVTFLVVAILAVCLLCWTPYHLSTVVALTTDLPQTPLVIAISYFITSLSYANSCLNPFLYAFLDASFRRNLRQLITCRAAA
OX1R antag-2 = antagonists of human orexin 1 receptor; AID 434989; hit rate 0.43% among 330,000; CHO/OX1R cells, Fluo-8 calcium fluorescence, orexin A; inhibition, % at 5 µM;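 active = inhibition above its plate's threshold, mean inhibition of all tested compounds on the plate plus 3 SD, cut at about 37% in these data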
CHO parental Ca = counter-screen for OX1R antagonists: effect in parental CHO cells. parental CHO-K1, ATP-induced calcium, Fluo-8 fluorescence. inhibition, % at 5.6 µM. hit rate 0.63% among 330,000. AID 463079;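 active = inhibition above that plate's mean sample inhibition plus 3 SD, cut at about 26% in these data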
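Measured by: calcium-sensitive Fluo-8 fluorescence / Test system: CHO parental line / Controls: ATP-challenged DMSO wells low, unchallenged DMSO wells high / Measure: % inhibition / Compound: single nominal dose of 5.6 µM per compound / Replicates: single well per compound, no replicates / Reagent: ATP as calcium-mobilizing challenge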
TAAR1 antagonist = human TAAR1 antagonism; AID 624466; inhibition, % at 3 µM; hit rate 1.5% among 360,000; CHO RD-HGA16 TAAR1, Fluo-8 calcium fluorescence, antagonist; Q96RJ0;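 active = inhibition above a per-plate cutoff, the mean inhibition of test compounds on that plate plus 3 SD, cut at about 49% in these data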
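Assay system: RD-HGA16 CHO cells with stable hTAAR1 and Gα16 / Reagent: EC80 β-phenethylamine stimulus / Doses: 3 µM, single point / Timing: dye loading 75 min at 37 °C, then 30 min room temperature / Measured by: Fluo-8 intracellular calcium dye fluorescence, real-time kinetic reads / Controls: vehicle wells and EC80 agonist wells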
TAAR1 nonsel count = counter-screen for TAAR1 antagonists: nonselective antagonists. inhibition, % at 3 µM. shares compounds with TAAR1 antagonist. hit rate 77% among 2,400. counterscreen cell line, calcium fluorescence, antagonist mode; in the data active = inhibition above about 22%;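 note: CHO-Ga16 host cells stimulated with ATP at an EC80 level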
TAAR1 ant conf = confirmation of human TAAR1 antagonists. shares compounds with TAAR1 antagonist. TAAR1-expressing cells, fluorescence antagonist read-out. inhibition, % at 3 µM. hit rate 40% among 2,400; in the data active = inhibition above about 49%;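 note: CHO-Ga16 host cells challenged with agonist PEA near its EC80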
Ga16 ag counter = counter-screen for TAAR1 antagonists: nonselective Ga16 agonists; shares compounds with TAAR1 antagonist; Ga16-expressing cells, calcium fluorescence, agonist counterscreen; activation, % at 3 µM; hit rate 18% among 2,400; AID 651953; in the data active = activation above about 12%
TAAR1 ag counter = TAAR1 agonism, antagonist counter-screen; shares compounds with TAAR1 antagonist; hTAAR1 cell line, fluorescence activation, agonist mode; activation, % at 3 µM; hit rate 2% among 2,400; in the data active = activation above about 37%;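 note: CHO cells stably expressing TAAR1 with calcium dye readout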
A number is an active result; - = inactive; . = not tested or not shown. Rows were chosen to be rich in hits. Some 4.5% of all compounds tested hit in one or more screens of this group.

SMILES | TAAR1 agonist | OX1R antag-1 | GPR7 antag | OX1R antag-2 | CHO parental Ca | TAAR1 antagonist | TAAR1 nonsel count | TAAR1 ant conf | Ga16 ag counter | TAAR1 ag counter
COc1cccc(Cn2c(C(C)n3c(-c4cnccn4)nc4ccccc43)nc3ccccc32)c1 (stereo not drawn) | - | . | . | . | . | - | . | . | . | .
CCOC(=O)CCCSc1nnc(CCCCCN2C(=O)c3cccc4cccc(c34)C2=O)o1 | - | - | - | - | - | 57.8 | 37.0 | - | - | -
CCOc1cc(S(=O)(=O)NCc2cccs2)ccc1Cl | - | - | - | - | - | - | . | . | . | .
CC(=O)c1ccccc1OCc1ccc(S(=O)(=O)Cc2ccccc2)cc1 | - | - | - | - | - | 74.4 | 29.7 | - | - | -
CCN(CC)CCNc1oc(-c2ccccc2)nc1S(=O)(=O)c1ccccc1 | - | - | . | - | - | - | . | . | . | .
COc1ccc(NC(=O)C2CCN(c3nc(-c4ccc(OC)cc4)no3)CC2)cc1 | - | - | - | - | - | - | . | . | . | .
COc1ccc(C(=O)N/C(=C\c2ccco2)C(=O)OCc2ccco2)cc1 | - | - | - | - | - | - | . | . | . | .
COc1ccc(-c2noc(CCC(=O)N3CCN(c4ccccc4F)CC3)n2)cc1 | - | - | . | - | - | - | . | . | . | .
Cc1ccc(-c2nc(CS(=O)(=O)CC(=O)N3CCCCCC3)c(C)o2)cc1 | - | - | - | - | - | - | . | . | . | .
COc1ccccc1CNC(=O)C(Cc1c[nH]c2ccccc12)NC(=O)OCc1ccccc1 (stereo not drawn) | - | - | - | - | - | 62.7 | - | - | - | -
C#CCSc1n[nH]c(-c2ccco2)n1 | - | - | - | - | - | - | . | . | . | .
COc1cc(/C=N/NC(=O)CCn2nnc3ccccc32)ccc1O | - | - | - | - | - | - | . | . | . | .
COc1cc2c(cc1OC)/C(=C/C(=O)c1cccc([N+](=O)[O-])c1)NCC2 | - | - | - | - | - | 50 | 26 | - | - | -
COc1ccc(OC)c(N(CC(=O)NCc2ccccc2)S(=O)(=O)c2ccc(OC)c(OC)c2)c1 | - | - | - | - | - | 51 | 22 | - | - | -
CCOC(=O)N1CCN(C(=O)CNC(=O)c2nn(-c3ccc(OC)c(Cl)c3)c(=O)c3ccccc23)CC1 | - | - | - | - | - | 62 | 32 | - | - | -
O=C(CNC(=O)c1ccccc1F)N/N=C/c1ccc2c(c1)OCO2 | - | - | - | - | - | - | . | . | . | .
COc1cc(NC(=O)COc2ccccc2Cl)ccc1NC(=O)c1cccs1 | - | - | - | - | - | 57 | 24 | - | - | -
O=C(Nc1ccc2c(c1)CCCN2C(=O)c1ccccc1)c1ccccc1Br | - | - | - | - | - | 66 | 31 | - | - | -
O=C(c1ccc(-c2nc3ccccc3s2)o1)N1CCN(c2ccccc2O)CC1 | - | - | - | - | - | 64 | 29 | - | - | -
COc1ccc(OC)c(-c2nn(-c3ccccc3)cc2C(=O)N2CCc3ccccc3C2)c1 | - | - | . | - | - | - | . | . | . | .
CC(=O)Nc1ccc(C(=O)N/N=C/c2ccccc2OCc2ccccc2)cc1 | - | - | - | - | - | 52 | 32 | - | - | -
COCCN(CC(=O)Nc1cccc(C)c1C)C(=O)c1cc(-c2ccncc2)nc2ccccc12 | - | - | . | - | - | 74.3 | 31.3 | 55.9 | - | -
COc1ccc(C(=O)Nc2cccc(NC(=O)c3cccs3)c2)cc1OC | - | 75 | - | - | - | 62 | 26 | - | - | -
CCOC(=O)c1c(NC(=O)C2CCCN2S(=O)(=O)c2cccc3nsnc23)sc(C)c1C (stereo not drawn) | - | . | . | . | . | - | . | . | . | .
COc1ccc(C(c2sc3nc(C)nn3c2O)N2CCc3ccccc3C2)cc1 (stereo not drawn) | - | - | - | - | - | - | . | . | . | .
SMILES | TAAR1 agonist | OX1R antag-1 | GPR7 antag | OX1R antag-2 | CHO parental Ca | TAAR1 antagonist | TAAR1 nonsel count | TAAR1 ant conf | Ga16 ag counter | TAAR1 ag counter
COc1cccc(/C=N/NC(=O)c2cc(C34CC5CC(CC(C5)C3)C4)[nH]n2)c1 | - | - | - | - | - | 57.4 | 22.9 | - | - | -
CCSc1nc2ccccc2c(=O)n1CCc1ccc(OC)c(OC)c1 | - | - | - | - | - | 61 | 30 | - | - | -
Cc1ccc(C2=NS(=O)(=O)N(C)C(C(=O)Nc3cc(C)n(CC(=O)N4CCC(C)CC4)n3)=C2)cc1 | - | - | - | - | - | - | . | . | . | .
O=C(NCCc1ccc(Cl)cc1)c1ccc(CS(=O)Cc2ccccc2Cl)o1 (stereo not drawn) | - | - | - | - | - | 60.3 | 29.1 | - | - | -
O=C(Cc1c(F)cccc1Cl)OCC(=O)N1CCN(c2ccccc2)CC1 | - | - | . | - | - | - | . | . | . | .
CC(C)(C)c1nnc(N/N=C/c2ccccc2O)n(N)c1=O | - | - | - | - | - | 59 | 42 | 64 | 19 | -
CC(C)=CCC[C@H](C)C[C@@H]1Cc2[nH][nH]c(=O)c2[C@H](c2ccc(Cl)cc2)O1 | - | . | . | . | . | - | . | . | . | .
Cc1ccc(C(=O)OCC(=O)Nc2nc(-c3ccccc3)cs2)cc1NC(=O)c1ccco1 | - | - | - | - | - | 83 | 37 | 54 | - | -
CCCn1c(SCC(=O)Nc2ccc3c(c2)OCCO3)nnc1-c1ccco1 | - | - | - | - | - | - | . | . | . | .
O=C(NCCc1ccc([N+](=O)[O-])cc1)c1ccccc1 | - | - | - | - | - | - | . | . | . | .
Cc1ccc(C(C)C)c(OCc2ccc(C(=O)N/N=C/c3cccc(O)c3O)cc2)c1 | - | - | - | - | - | 77 | 47 | 80 | - | -
COc1ccc(NC(=O)c2sc3ncnc(N4CCN(c5ccccn5)CC4)c3c2C)cc1Cl | - | - | - | - | - | 80 | 48 | 55 | 13 | -
Cc1cccc(C)c1-c1ccc(CN2C(CC(C)C)C(=O)N(Cc3cn(CCO)nn3)CCS2(=O)=O)cc1 (stereo not drawn) | - | . | . | . | . | 90 | 53 | 67 | 21 | -
CCOc1ccccc1CNCCNC(=O)c1nonc1N | - | - | - | - | - | - | . | . | . | .
CCOC(=O)c1cc(OCC)c2c(ccc3cc(OC)ccc32)n1 | - | . | . | . | . | - | . | . | . | .
Cc1cc(C)cc(Nc2ccc3nonc3c2[N+](=O)[O-])c1 | - | - | . | - | - | - | . | . | . | .
CCOC(=O)c1sc(NC(=O)c2cccc(S(=O)(=O)N(CC)CC)c2)cc1C | - | - | - | - | - | 61.2 | 46.6 | 63.2 | - | -
